Compounds with a hit are over-represented: about 3.1% of the library has one in this group of screens.
Hsp70 activator – Hsp70 transcriptional activation, primary screen; activation, % at 10 µM; 200,000 tested, 0.04% active; HeLa Hsp70 promoter luciferase reporter, luminescence; scaled: vehicle 0, proteasome-inhibitor control 100%; AID 1203;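 active = activation above the mean across all tested compounds plus 3 SD, cutoff set per campaign, cut at about 5.5% in these data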;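 also: 100% = MG132 at 30 µM as the positive control and 0% = DMSO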
Tb hexokinase – T. brucei hexokinase 1 inhibition; recombinant TbHK1, G6PDH-coupled NADH A340; 220,000 tested, 0.11% active; inhibition, % at 10 µM;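 active = inhibition of 50% or more in the single-dose primary screen; inactive = inhibition below 50%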
HSP90 refold inh – blocks HSP90-mediated luciferase refolding in reticulocyte lysate | Rabbit reticulocyte lysate, luciferase refolding luminescence, 3 h | inhibition, % at 5.6 µM | 290,000 tested, 0.91% active | AID 1789;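 active = inhibition above the screen-wide mean plus 3 SD, computed separately per campaign, cut at about 16% in these data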;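 also: 0% = DMSO wells and 100% = 60 µM geldanamycin wells; inhibitors lower the luminescence because luciferase stays unfolded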
HKDC1 inh – HKDC1 (human) hexokinase inhibition. 340,000 tested, 0.16% active. recombinant HKDC1, G6PDH/diaphorase resazurin coupled fluorescence. Q2TB90. inhibition, % at 20 µM;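 active = inhibition above about 35% when tested at 20 µM, limit read from the data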;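 also: plate controls were DMSO wells with enzyme for no effect and DMSO wells lacking enzyme for full effect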
Target sequence (Q2TB90 whole entry, looked up): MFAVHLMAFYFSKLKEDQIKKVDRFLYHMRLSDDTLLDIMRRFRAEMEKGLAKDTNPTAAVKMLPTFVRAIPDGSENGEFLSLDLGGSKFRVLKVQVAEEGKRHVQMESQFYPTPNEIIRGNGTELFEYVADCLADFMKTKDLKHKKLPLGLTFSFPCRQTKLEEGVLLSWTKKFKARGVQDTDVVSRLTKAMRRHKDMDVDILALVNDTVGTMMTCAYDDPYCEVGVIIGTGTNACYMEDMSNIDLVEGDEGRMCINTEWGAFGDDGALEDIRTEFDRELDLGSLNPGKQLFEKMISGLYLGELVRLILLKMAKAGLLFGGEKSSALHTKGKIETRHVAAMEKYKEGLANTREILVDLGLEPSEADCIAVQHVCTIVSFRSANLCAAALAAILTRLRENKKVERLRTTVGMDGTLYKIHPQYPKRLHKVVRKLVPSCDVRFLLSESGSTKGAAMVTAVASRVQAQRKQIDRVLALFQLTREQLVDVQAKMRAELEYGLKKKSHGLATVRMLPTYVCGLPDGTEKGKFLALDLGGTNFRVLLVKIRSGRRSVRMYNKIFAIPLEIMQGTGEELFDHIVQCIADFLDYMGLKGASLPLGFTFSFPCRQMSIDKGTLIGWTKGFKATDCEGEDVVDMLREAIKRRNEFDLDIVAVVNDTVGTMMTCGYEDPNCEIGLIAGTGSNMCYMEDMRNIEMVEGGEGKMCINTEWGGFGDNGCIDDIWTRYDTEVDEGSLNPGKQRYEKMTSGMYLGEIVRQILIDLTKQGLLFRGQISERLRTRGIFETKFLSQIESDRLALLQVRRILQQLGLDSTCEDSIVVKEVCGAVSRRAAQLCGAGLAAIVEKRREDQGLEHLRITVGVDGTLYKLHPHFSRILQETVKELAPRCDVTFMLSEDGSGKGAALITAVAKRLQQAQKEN
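Material – in-house recombinant HK5 (HKDC1) enzyme · Quantity – HKDC1 at 5 µg/mL · Buffer or medium – pH 8.0 Tris buffer with 10 mM MgCl2 · Reagent – glucose with 1 mM ATP · Dosing – single 20 µM dose · Times – reaction time 90 min, room temperature, protected from light · Technique – resorufin fluorescence at 613 nm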
HSF-1 act – increases HSF-1 driven luciferase reporter signal. NIH3T3-HGL HSF-1 luciferase reporter, MG132, 8 h; 100% = twice DMSO control signal. activation, % at 9 µM. 300,000 tested, 1.7% active;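 active = mean replicate activation of at least 50% with a set share of replicates each reaching 50%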;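 also: 0% = median of the neutral control wells and 100% = twice that signal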
HSF1 inhib – HSF1 inhibition. activity change, negative = inhibition, % at 7.5 µM (by protocol). AID 2098. NIH3T3-HGL HSE-luciferase, MG132-induced, luminescence 8 h; stronger effect = lower value. 300,000 tested, 0.77% active;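 active = more than half of replicate wells show activity change below -50%, luminescence cut by over half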;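 also: luciferase reports HSF-1 transcriptional activity via heat shock element; 0% = median of DMSO wells and -100% = zero luminescence signal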
An asterisk follows results filed as active.

How did C=C1CCC[C@]2(C)C[C@H]3OC(=O)C(CNCCN(CC)CC)[C@H]3CC12 (some centres not stated) do in these assays?
HSP90 refold inh: 7; HKDC1 inh: -2; HSF-1 act: 61*; HSF1 inhib: 11

How did O=C(N=Nc1c(O)[nH]c2ccccc12)Nc1ccccc1 do in these assays?
HKDC1 inh: 9

Results for CCOc1ccccc1N1CC(C(=O)Nc2cc(S(C)(=O)=O)ccc2Cl)CC1=O (configuration not stated) ?
HKDC1 inh: -4; HSF-1 act: 5; HSF1 inhib: 4

Results for COc1cccc(C2=Nc3cccc4cccc(c34)N2)c1 ?
Hsp70 activator: 0; Tb hexokinase: -24; HSP90 refold inh: 3; HKDC1 inh: 18; HSF-1 act: -8; HSF1 inhib: -2

How did CCS(=O)(=O)NC(C)C(c1cccs1)N1CCN(c2ccc(OC)cc2)CC1 (configuration not stated) do in these assays?
Hsp70 activator: 0; Tb hexokinase: 5; HSP90 refold inh: 0; HKDC1 inh: -1; HSF-1 act: 2; HSF1 inhib: -1

Results for CCOC(=O)c1c(C)[nH]c(C)c1S(=O)(=O)N1CCN(c2ccc(F)cc2)CC1 ?
HSP90 refold inh: -2; HKDC1 inh: -2; HSF-1 act: 63*; HSF1 inhib: 28

How did NS(=O)(=O)c1ccc(CNC(=O)C2CCCN2C(=O)c2cccs2)cc1 (configuration not stated) do in these assays?
HKDC1 inh: 4

Results for CCc1cc2c(=O)n(C(C)C(=O)OC3CCCCC3)cnc2s1 (configuration not stated) ?
Hsp70 activator: 0; Tb hexokinase: 2; HSP90 refold inh: -3; HKDC1 inh: 0; HSF-1 act: 66*; HSF1 inhib: 32

How did COCCNc1nc2sc3c(c2c(=O)n1Cc1ccco1)CCCCC3 do in these assays?
Hsp70 activator: 0; Tb hexokinase: -8; HSP90 refold inh: 4; HKDC1 inh: -13; HSF-1 act: -43; HSF1 inhib: -30

What do the screens show for `CCN(CC)S(=O)(=O)c1ccc(NC(=O)c2ccc(OCC3CCCO3)cc2)cc1` (configuration not stated)?
HKDC1 inh: 5

How did Cc1cc2cc(CCNC(=O)c3cccs3)c(=O)[nH]c2cc1C do in these assays?
Hsp70 activator: 1; Tb hexokinase: -7; HSP90 refold inh: -2; HKDC1 inh: 9; HSF-1 act: 58*; HSF1 inhib: 44

Results for O=C(c1cc(COc2c(F)cccc2F)on1)N1C[C@H]2CC[C@H]1C2 ?
HSP90 refold inh: -1; HKDC1 inh: 3; HSF-1 act: 56*; HSF1 inhib: 29

Results for CC(=O)c1c(C)[nH]c(C(=O)Nc2cc(C)cc(C)c2)c1C ?
Hsp70 activator: 0; Tb hexokinase: -2; HSP90 refold inh: 1; HKDC1 inh: 5; HSF-1 act: 36; HSF1 inhib: 17

How did COc1ccc(C(=O)/C=C/c2ccc(N3CCCCC3)c([N+](=O)[O-])c2)c(OC)c1 do in these assays?
Hsp70 activator: 0; Tb hexokinase: -7; HSP90 refold inh: 0; HKDC1 inh: 9; HSF-1 act: 68*; HSF1 inhib: 50

How did CCOC(=O)c1c2c(n(C)c1C)C(=O)C(=O)c1ccc(Br)cc1-2 do in these assays?
Hsp70 activator: 0; Tb hexokinase: -9; HSP90 refold inh: 0; HKDC1 inh: 11; HSF-1 act: 12; HSF1 inhib: 5

Results for Cc1ccccc1-n1c(C)nc2ccccc21 ?
Hsp70 activator: 0; Tb hexokinase: 1; HSP90 refold inh: -3; HKDC1 inh: -5; HSF-1 act: -61; HSF1 inhib: -53*

What do the screens show for `Cc1ccc(C(=O)NCC(=O)OCCCOC(=O)CNC(=O)c2ccc(C)cc2)cc1`?
HKDC1 inh: -8; HSF-1 act: -1; HSF1 inhib: -1

What do the screens show for `CN(C(=O)CCNC(=O)Cn1cnc2ccccc2c1=O)c1ccccc1F`?
HSP90 refold inh: -1; HKDC1 inh: -1; HSF-1 act: -91; HSF1 inhib: -89*

How did CC1CCN(c2ccc(NC(=O)c3ccc([N+](=O)[O-])o3)cc2)CC1 do in these assays?
HKDC1 inh: 3; HSF-1 act: 98*; HSF1 inhib: 95

What do the screens show for `CC1c2ccsc2CCN1C(=O)NC(=O)c1ccc(Cl)cc1` (configuration not stated)?
Tb hexokinase: -4; HSP90 refold inh: -2; HKDC1 inh: -5; HSF-1 act: 71*; HSF1 inhib: 21

What do the screens show for `NC(=O)C[N+]1(CC#CC(O)(c2ccccc2)c2ccccc2)CCCC1`?
Hsp70 activator: 0; Tb hexokinase: -2; HSP90 refold inh: 4; HKDC1 inh: -20; HSF-1 act: -75; HSF1 inhib: -69*

What do the screens show for `COc1ccc(N/C=C(\[N+](=O)[O-])S(=O)(=O)c2ccccc2)cc1`?
HSP90 refold inh: -1; HKDC1 inh: 0; HSF-1 act: 39; HSF1 inhib: 9

Results for CC1CCN(c2ncnc3c2cnn3-c2ccccc2)CC1 ?
Hsp70 activator: 0; Tb hexokinase: 3; HSP90 refold inh: -3; HKDC1 inh: -2; HSF-1 act: 57*; HSF1 inhib: 35

What do the screens show for `O=C(Nc1ccn(CCCN2CCN(c3ccccn3)CC2)c(=O)n1)OCc1ccccc1`?
HKDC1 inh: -5

How did CCN1C(=O)/C(=C\c2ccc3c(c2)OCO3)C(C(=O)OC)=C1C do in these assays?
Hsp70 activator: 0; Tb hexokinase: -10; HSP90 refold inh: 0; HKDC1 inh: -3; HSF-1 act: 63*; HSF1 inhib: 26

How did COc1ccc(Cn2ccnc2)cc1[N+](=O)[O-] do in these assays?
Hsp70 activator: 0; Tb hexokinase: 0; HSP90 refold inh: 0; HKDC1 inh: -7; HSF-1 act: 1; HSF1 inhib: -1

Results for COc1ccc2cc3cc(C(=O)N4CCN(C5CCCCC5)CC4)oc3nc2c1 ?
HSP90 refold inh: 3; HKDC1 inh: 4; HSF-1 act: 17; HSF1 inhib: 3

How did O=C1c2ccccc2C(=O)C1c1ccc(O)cc1 do in these assays?
Hsp70 activator: 0; Tb hexokinase: -5; HSP90 refold inh: 0; HKDC1 inh: -3; HSF-1 act: 72*; HSF1 inhib: 39

What do the screens show for `CCC(Sc1ncnc2c1nnn2-c1ccc(F)cc1)C(=O)OC` (configuration not stated)?
Hsp70 activator: 0; Tb hexokinase: -1; HSP90 refold inh: -7; HKDC1 inh: -7; HSF-1 act: 103*; HSF1 inhib: 113

What do the screens show for `COc1cccc2oc3ccc(C#Cc4ccccn4)cc3c(=O)c12`?
HSP90 refold inh: 17*; HKDC1 inh: 1; HSF-1 act: 61*; HSF1 inhib: 34

How did Cc1ccc(S(=O)(=O)/C(=C/Cl)NC(=O)c2ccccc2)cc1 do in these assays?
Hsp70 activator: 0; Tb hexokinase: 19; HSP90 refold inh: 8; HKDC1 inh: 6; HSF-1 act: 91*; HSF1 inhib: 62

What do the screens show for `Cc1ccc(COC(=O)CN2C(=O)NC3(CCCCC3C)C2=O)cc1` (configuration not stated)?
HKDC1 inh: 4

How did Cc1ccc2[nH]cc(CCNC(=O)CN3C(=O)c4ccccc4C3=O)c2c1 do in these assays?
Hsp70 activator: 0; Tb hexokinase: 1; HSP90 refold inh: -2; HKDC1 inh: 2; HSF-1 act: 73*; HSF1 inhib: 24

How did CCN1C(=O)/C(=C\N(C)C)NC1=S do in these assays?
Hsp70 activator: 0; Tb hexokinase: -56; HSP90 refold inh: -6; HKDC1 inh: -7; HSF-1 act: -9; HSF1 inhib: -1
